Test results published in ChEMBL document CHEMBL4251593, “Nontoxic combretafuranone analogues with high in vitro antibacterial activity” (Eur J Med Chem, 2018).
≈ marks a conversion by molar mass, not a printed value.

What was measured:
TERT-RPE1 [1] = assay: Cytotoxicity against human RPE1 cells assessed as reduction in cell viability after 48 hrs by ATPlite-based luminescent assay; settings: RPE-1, 48 h
Method in brief: (§1)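 Cells were grown […] with 10% FBS, glutamax, NEAA and pen/strep at 37 °C, 5% CO2. Media were DMEM for RPE-1, HepG2 and BJ (BJ plus 10 ng/ml bFGF), F-12K for PC3, and IMDM for K562/HL-60. Cells were seeded at 500 per well and dosed from DMSO at 12 concentrations, 40 µM to 1 nM, in triplicate. After 48 h, intracellular ATP was read by luminescence. ED50 was obtained by variable-slope nonlinear regression.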

Klebsiella pneumoniae [2] = assay: Antibacterial activity against Klebsiella pneumoniae HK14368/08 clinical isolate after 48 hrs by microdilution assay; assay type: functional; settings: HK14368/08, 48 h
HL-60 [3] = assay: Induction of apoptosis in human HL60 cells assessed as caspase 3/7 activity after 24 hrs by caspase-glo luminescent assay; assay type: cell-based; settings: HL-60, 24 h
Method in brief: (§2)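 Cells were seeded at 500 per well in their growth media and exposed to 12 concentrations from 40 µM to 1 nM, delivered from DMSO, in triplicate. After 24 h, caspase-3/7 activity was read by Caspase-Glo luminescence. Data were normalized and ED50 was fitted by variable-slope nonlinear regression.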

Klebsiella pneumoniae [4] = assay: Antibacterial activity against Klebsiella pneumoniae HK14368/08 clinical isolate after 24 hrs by microdilution assay; assay type: functional; settings: HK14368/08, 24 h
MCF7 = assay: Cytotoxicity against human MCF7 cells assessed as reduction in cell viability after 48 hrs by ATPlite-based luminescent assay; settings: MCF7, 48 h
Enterococcus sp. [5] = assay: Antibacterial activity against Enterococcus sp. HK14365/08 clinical isolate after 24 hrs by microdilution assay; assay type: functional; settings: HK14365/08, 24 h
Staphylococcus aureus [6] = assay: Antibacterial activity against methicillin-resistant Staphylococcus aureus HK5996/08 clinical isolate after 48 hrs by microdilution assay; assay type: functional; settings: HK5996/08, 48 h
Enterococcus sp. [7] = assay: Antibacterial activity against Enterococcus sp. HK14365/08 clinical isolate after 48 hrs by microdilution assay; assay type: functional; settings: HK14365/08, 48 h
TERT-RPE1 [8] = assay: Induction of apoptosis in human RPE1 cells assessed as caspase 3/7 activity after 24 hrs by caspase-glo luminescent assay; assay type: cell-based; settings: RPE-1, 24 h; method in brief: as §2
K562 [9] = assay: Induction of apoptosis in human K562 cells assessed as caspase 3/7 activity after 24 hrs by caspase-glo luminescent assay; assay type: cell-based; settings: K562, 24 h; method in brief: as §2
K562 [10] = assay: Cytotoxicity against human K562 cells assessed as reduction in cell viability after 48 hrs by ATPlite-based luminescent assay; settings: K562, 48 h; method in brief: as §1
Staphylococcus aureus [11] = assay: Antibacterial activity against Staphylococcus aureus ATCC 6538 after 24 hrs by microdilution assay; assay type: functional; settings: ATCC 6538, 24 h
BJ = assay: Cytotoxicity against human BJ cells assessed as reduction in cell viability after 48 hrs by ATPlite-based luminescent assay; method in brief: as §1
Klebsiella pneumoniae [12] = assay: Antibacterial activity against Klebsiella pneumoniae HK11750/08 clinical isolate after 48 hrs by microdilution assay; assay type: functional; settings: HK11750/08, 48 h
HepG2 [13] = assay: Cytotoxicity against human HepG2 cells assessed as reduction in cell viability after 48 hrs by ATPlite-based luminescent assay; settings: HepG2, 48 h; method in brief: as §1
PC-3 [14] = assay: Cytotoxicity against human PC3 cells assessed as reduction in cell viability after 48 hrs by ATPlite-based luminescent assay; settings: PC-3, 48 h; method in brief: as §1
Staphylococcus aureus [15] = assay: Antibacterial activity against methicillin-resistant Staphylococcus aureus HK5996/08 clinical isolate after 24 hrs by microdilution assay; assay type: functional; settings: HK5996/08, 24 h
HL-60 [16] = assay: Cytotoxicity against human HL60 cells assessed as reduction in cell viability after 48 hrs by ATPlite-based luminescent assay; settings: HL-60, 48 h; method in brief: as §1
Escherichia coli [17] = assay: Antibacterial activity against Escherichia coli ATCC 8739 after 24 hrs by microdilution assay; assay type: functional; settings: ATCC 8739, 24 h
Method in brief: (§3)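 Broth microdilution in Mueller-Hinton medium buffered to pH 7.4 (±0.2), with DMSO as diluent at no more than 2% final. Compounds were tested as 2-fold serial dilutions from 2000 to 0.488 µmol/l. The inoculum was 0.5 McFarland (1.5×10^8 cfu/ml). Plates were held at 37 °C and read visually at 24 and 48 h. MIC was taken as 95% growth inhibition versus control, determined twice in duplicate.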

Pseudomonas aeruginosa [18] = assay: Antibacterial activity against Pseudomonas aeruginosa ATCC 9027 after 24 hrs by microdilution assay; assay type: functional; settings: ATCC 9027, 24 h; method in brief: as §3
Staphylococcus aureus [19] = assay: Antibacterial activity against Staphylococcus aureus ATCC 6538 after 48 hrs by microdilution assay; assay type: functional; settings: ATCC 6538, 48 h
[20] = system: Staphylococcus epidermidis; assay: Antibacterial activity against Staphylococcus epidermidis HK6966/08 clinical isolate after 48 hrs by microdilution assay; assay type: functional; settings: HK6966/08, 48 h
Klebsiella pneumoniae [21] = assay: Antibacterial activity against Klebsiella pneumoniae HK11750/08 clinical isolate after 24 hrs by microdilution assay; assay type: functional; settings: HK11750/08, 24 h
PC-3 [22] = assay: Induction of apoptosis in human PC3 cells assessed as caspase 3/7 activity after 24 hrs by caspase-glo luminescent assay; assay type: cell-based; settings: PC-3, 24 h; method in brief: as §2
Pseudomonas aeruginosa [23] = assay: Antibacterial activity against Pseudomonas aeruginosa ATCC 9027 after 48 hrs by microdilution assay; assay type: functional; settings: ATCC 9027, 48 h; method in brief: as §3
Escherichia coli [24] = assay: Antibacterial activity against Escherichia coli ATCC 8739 after 48 hrs by microdilution assay; assay type: functional; settings: ATCC 8739, 48 h; method in brief: as §3
HepG2 [25] = assay: Induction of apoptosis in human HepG2 cells assessed as caspase 3/7 activity after 24 hrs by caspase-glo luminescent assay; assay type: cell-based; settings: HepG2, 24 h; method in brief: as §2
[26] = system: Staphylococcus epidermidis; assay: Antibacterial activity against Staphylococcus epidermidis HK6966/08 clinical isolate after 24 hrs by microdilution assay; assay type: functional; settings: HK6966/08, 24 h

Structure (SMILES) | IC50 (TERT-RPE1 [1]) [µM] | MIC95 (Klebsiella pneumoniae [2]) [µM] | IC50 (HL-60 [3]) [µM] | MIC95 (Klebsiella pneumoniae [4]) [µM] | IC50 (MCF7) [µM] | MIC95 (Enterococcus sp. [5]) [µM] | MIC95 (Staphylococcus aureus [6]) [µM] | MIC95 (Enterococcus sp. [7]) [µM] | IC50 (TERT-RPE1 [8]) [µM] | IC50 (K562 [9]) [µM] | IC50 (K562 [10]) [µM] | MIC95 (Staphylococcus aureus [11]) [µM] | IC50 (BJ) [µM] | MIC95 (Klebsiella pneumoniae [12]) [µM] | IC50 (HepG2 [13]) [µM] | IC50 (PC-3 [14]) [µM] | MIC95 (Staphylococcus aureus [15]) [µM] | IC50 (HL-60 [16]) [µM] | MIC95 (Escherichia coli [17]) [µM] | MIC95 (Pseudomonas aeruginosa [18]) [µM] | further results
O=C1OCC(c2ccc(C(F)(F)F)cc2)=C1c1c[nH]c2ccccc12 | 0.87 | > 125 | 2.94 | > 125 | > 40 | > 125 | > 125 | > 125 | 1.54 | > 40 | 0.26 | > 125 | > 40 | > 125 | > 40 | > 40 | > 125 | 0.67 | > 125 | > 125 | MIC95 (Staphylococcus aureus [19]): > 125 µM; MIC95 [20]: > 125 µM; MIC95 (Klebsiella pneumoniae [21]): > 125 µM; IC50 (PC-3 [22]): > 40 µM; MIC95 (Pseudomonas aeruginosa [23]): > 125 µM; MIC95 (Escherichia coli [24]): > 125 µM; IC50 (HepG2 [25]): > 40 µM; MIC95 [26]: > 125 µM
O=C1OCC(c2ccc(C(F)(F)F)cc2)=C1c1ccncc1 | > 40 | > 500 | > 40 | > 500 | > 40 | > 500 | 500 (≈ 153 µg/mL) | > 500 | > 40 | > 40 | > 40 | > 500 | > 40 | > 500 | > 40 | > 40 | 500 (≈ 153 µg/mL) | > 40 | > 500 | > 500 | MIC95 (Staphylococcus aureus [19]): > 500 µM; MIC95 [20]: 250 µM (≈ 76.3 µg/mL); MIC95 (Klebsiella pneumoniae [21]): > 500 µM; IC50 (PC-3 [22]): > 40 µM; MIC95 (Pseudomonas aeruginosa [23]): > 500 µM; MIC95 (Escherichia coli [24]): > 500 µM; IC50 (HepG2 [25]): > 40 µM; MIC95 [26]: 250 µM (≈ 76.3 µg/mL)
Cc1ccc(C2=C(c3cccc(C(F)(F)F)c3)C(=O)OC2)cc1 | 1.33 | > 500 | 2.66 | > 500 | 19.1 | > 500 | 31.2 (≈ 9.95 µg/mL) | > 500 | > 40 | 0.31 | 0.29 | 31.2 (≈ 9.95 µg/mL) | > 40 | > 500 | > 40 | > 40 | 31.2 (≈ 9.95 µg/mL) | 0.66 | > 500 | > 500 | MIC95 (Staphylococcus aureus [19]): 31.2 µM (≈ 9.95 µg/mL); MIC95 [20]: 15.6 µM (≈ 4.97 µg/mL); MIC95 (Klebsiella pneumoniae [21]): > 500 µM; IC50 (PC-3 [22]): > 40 µM; MIC95 (Pseudomonas aeruginosa [23]): > 500 µM; MIC95 (Escherichia coli [24]): > 500 µM; IC50 (HepG2 [25]): > 40 µM; MIC95 [26]: 15.6 µM (≈ 4.97 µg/mL)
O=C1OCC(c2ccccc2)=C1c1ccc(F)cc1 | > 40 | > 500 | > 40 | > 500 | > 40 | > 500 | 125 (≈ 31.8 µg/mL) | > 500 | > 40 | > 40 | > 40 | 15.6 (≈ 3.97 µg/mL) | > 40 | > 500 | > 40 | > 40 | 125 (≈ 31.8 µg/mL) | > 40 | > 500 | > 500 | MIC95 (Staphylococcus aureus [19]): 15.6 µM (≈ 3.97 µg/mL); MIC95 [20]: 125 µM (≈ 31.8 µg/mL); MIC95 (Klebsiella pneumoniae [21]): > 500 µM; IC50 (PC-3 [22]): > 40 µM; MIC95 (Pseudomonas aeruginosa [23]): > 500 µM; MIC95 (Escherichia coli [24]): > 500 µM; IC50 (HepG2 [25]): > 40 µM; MIC95 [26]: 125 µM (≈ 31.8 µg/mL)
CC(=O)OCC1(COC(C)=O)OC(=O)C(c2ccc(Br)cc2)=C1c1ccc(C)cc1 | > 40 | > 125 | > 40 | > 125 | > 40 | > 125 | > 125 | > 125 | > 40 | > 40 | > 40 | > 125 | > 40 | > 125 | > 40 | > 40 | > 125 | > 40 | > 125 | > 125 | MIC95 (Staphylococcus aureus [19]): > 125 µM; MIC95 [20]: > 125 µM; MIC95 (Klebsiella pneumoniae [21]): > 125 µM; IC50 (PC-3 [22]): > 40 µM; MIC95 (Pseudomonas aeruginosa [23]): > 125 µM; MIC95 (Escherichia coli [24]): > 125 µM; IC50 (HepG2 [25]): > 40 µM; MIC95 [26]: > 125 µM
